What was measured:
RAW264.7 [1] = assay: Antiinflammatory activity in mouse RAW264.7 cells assessed as inhibition of LPS-stimulated NO production treated 1 hr before LPS challenge measured after 24 hrs by Griess reagent assay; assay type: functional, cell-based
How it was run: (§1)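 Culture medium (phenol red-free) collected after 1 h compound pretreatment then 24 h with LPS 1 µg/mL; mixed 1:1 with Griess reagent (1% sulfanilamide in 5% phosphoric acid plus 0.1% naphthylethylenediamine-HCl), 10 min room temperature, absorbance 550 nm. Nitrite quantified against NaNO2 serial-dilution standard curve, fresh medium as blank. L-NIL 10 µM positive control; means ± S.E.M., three independent experiments.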

RAW264.7 [2] = assay: Cytotoxicity against mouse RAW264.7 cells assessed as cell viability at 50 uM after 24 hrs by MTT assay; assay type: cell-based; details: raw264.7, 24 h
How it was run: (§2)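 MTT viability assay on RAW 264.7 cells at up to 50 µM for 24 h, run both with and without LPS.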

RAW264.7 [3] = assay: Cytotoxicity against LPS-stimulated mouse RAW264.7 cells assessed as cell viability at 50 uM after 24 hrs by MTT assay; assay type: cell-based; details: raw264.7, 24 h; how it was run: as §2
RAW264.7 [4] = assay: Antiinflammatory activity in mouse RAW264.7 cells assessed as decrease in LPS-stimulated PGE2 production treated 1 hr before LPS challenge measured after 24 hrs by enzyme immunoassay; assay type: functional, cell-based
How it was run: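 Cells pre-incubated 1 h with compound (5, 25, 50 µM tested), then LPS 1 µg/mL for 24 h; PGE2 in culture medium quantified by EIA kit per manufacturer. NS-398 10 µM positive control; means ± S.E.M. of three independent experiments, Student's t-test versus LPS-treated group.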

RAW264.7 [5] = assay: Antiinflammatory activity in LPS-stimulated mouse RAW264.7 cells assessed as NO production at 10 uM treated 1 hr before LPS challenge measured after 24 hrs by Griess reagent assay (RVb= 28.72 +/- 1.31 uM); assay type: functional; how it was run: as §1
RAW264.7 [6] = assay: Antiinflammatory activity in LPS-stimulated mouse RAW264.7 cells assessed as PGE2 production at 10 uM treated 1 hr before LPS challenge measured after 24 hrs by enzyme immunoassay (RVb=11.5 +/- 0.36 uM); assay type: functional
RAW264.7 [7] = assay: Antiinflammatory activity in LPS-stimulated mouse RAW264.7 cells assessed as TNFalpha production at 50 uM treated 1 hr before LPS challenge measured after 24 hrs by enzyme immunoassay (RVb=46.7 +/- 4.8 uM); assay type: functional
RAW264.7 [8] = assay: Antiinflammatory activity in LPS-stimulated mouse RAW264.7 cells assessed as TNFalpha production at 25 uM treated 1 hr before LPS challenge measured after 24 hrs by enzyme immunoassay (RVb=46.7 +/- 4.8 uM); assay type: functional
RAW264.7 [9] = assay: Antiinflammatory activity in LPS-stimulated mouse RAW264.7 cells assessed as TNFalpha production at 5 uM treated 1 hr before LPS challenge measured after 24 hrs by enzyme immunoassay (RVb=46.7 +/- 4.8 uM); assay type: functional

COc1ccccc1/C=C/C(=O)OCc1ccc(O[C@@H]2O[C@H](CO)[C@@H](O)[C@H](O)[C@H]2O)c(O)c1 [SALVIIFOSIDE C]
Activity (RAW264.7 [1]): Dose-dependent effect | Activity (RAW264.7 [2]): Non-toxic | Activity (RAW264.7 [3]): Non-toxic | Activity (RAW264.7 [4]): Dose-dependent effect

CC(=N)NCCCC[C@H](N)C(=O)O [L-NIL]
Activity (RAW264.7 [5]): 11.3 µM

CS(=O)(=O)Nc1ccc([N+](=O)[O-])cc1OC1CCCCC1 [NS-398]
Activity (RAW264.7 [6]): 3.2 ng/mL

O=C(OCc1ccc(O[C@@H]2O[C@H](CO)[C@@H](O)[C@H](O)[C@H]2O)c(O)c1)c1ccccc1 [SALVIIFOSIDE A]
Activity (RAW264.7 [1]): Dose-dependent effect | Activity (RAW264.7 [2]): Non-toxic | Activity (RAW264.7 [3]): Non-toxic | Activity (RAW264.7 [4]): Dose-dependent effect

O=C(/C=C/c1ccccc1O)OCc1ccc(O[C@@H]2O[C@H](CO)[C@@H](O)[C@H](O)[C@H]2O)c(O)c1 [SALVIIFOSIDE B]
Activity (RAW264.7 [1]): Dose-dependent effect | Activity (RAW264.7 [7]): 11.2 ng/mL | Activity (RAW264.7 [8]): 24.4 ng/mL | Activity (RAW264.7 [2]): Non-toxic | Activity (RAW264.7 [9]): 43.2 ng/mL | Activity (RAW264.7 [3]): Non-toxic | Activity (RAW264.7 [4]): Dose-dependent effect

From ChEMBL document CHEMBL1152977, “Phenolic glycosides from Alangium salviifolium leaves with inhibitory activity on LPS-induced NO, PGE(2), and TNF-alpha production” (Bioorg Med Chem Lett, 2009)
